Assay [1] deals with Canis familiaris. The assay can be described thus: Antiarrhythmic property A-V nodal conduction time(post drug) is compared to lidocaine(2) using doses(3 and 6 mg/kg). It is filed as functional, Canis lupus familiaris, Heart. In short, it runs like this:
(§1)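 Mongrel dogs (about 12–25 kg), 1–4 days after coronary occlusion infarction, under sodium pentobarbital (~30 mg/kg) with 12-lead ECG monitoring. Agents and lidocaine were given iv at 3 and 6 mg/kg. Programmed ventricular stimulation was applied at baseline, about 2–5 min after each dose, and at 30 min. SVT was defined as ≥250 beats/min lasting ≥30 s. Pre means drug-free; post means after dosing.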

The test system of assay [2] is Canis familiaris. Put plainly: Antiarrhythmic property is compared to lidocaine(2) using doses(3 and 6 mg/kg). Time required for the ventricular myocardium to undergo depolarization and repolarization ((post drug). It is filed as functional, Canis lupus familiaris. In short, it runs like this:
as §1

Assay [3] relates to Canis familiaris. Put plainly: Antiarrhythmic property is compared to lidocaine(2) using doses(3 and 6 mg/kg). Time required for the ventricular myocardium to undergo depolarization and repolarization (drug free). Format: functional, Canis lupus familiaris. In short, it runs like this:
as §1

The subject of assay [4] is Canis familiaris. Put plainly: Tested for antiarrhythmic property by measuring ability to decrease heart rate(drug free) is compared to Lidocaine using doses (3 and 6 mg/kg). Format: functional, Canis lupus familiaris. In short, it runs like this:
as §1

The test system of assay [5] is Canis familiaris. The assay can be described thus: Tested for antiarrhythmic property by measuring ability to decrease heart rate(post drug) is compared to Lidocaine using doses(3 and 6 mg/kg). It is filed as functional, Canis lupus familiaris. In short, it runs like this: as §1
Assay [6] deals with Canis familiaris. Put plainly: Antiarrhythmic property A-V nodal conduction time(drug free) is compared to lidocaine(2) using doses(3 and 6 mg/kg). It is filed as functional, Canis lupus familiaris, Heart. In short, it runs like this:
as §1

Assay [7] has as its system Canis familiaris. The assay can be described thus: Tested for antiarrhythmic property by measuring ability to decrease Mean blood pressure (drug free) is compared to Lidocaine using doses(3 and 6 mg/kg). Format: functional, Canis lupus familiaris. In short, it runs like this:
as §1

The subject of assay [8] is Canis familiaris. The assay can be described thus: Tested for antiarrhythmic property by measuring ability to decrease Mean blood pressure(post drug) is compared to Lidocaine using doses(3 and 6 mg/kg). Format: functional, Canis lupus familiaris. In short, it runs like this:
as §1

Assay [9] deals with Canis familiaris. Put plainly: Antiarrhythmic property ventricular effective refractory period(drug free) is compared to lidocaine(2) using doses(3 and 6 mg/kg). Format: functional, Canis lupus familiaris, Heart. In short, it runs like this: as §1
In assay [10] the test system is Canis familiaris. Put plainly: Antiarrhythmic property ventricular effective refractory period(post drug) is compared to lidocaine(2) using doses(3 and 6 mg/kg). Format: functional, Canis lupus familiaris, Heart. In short, it runs like this: as §1
The test system of assay [11] is Canis familiaris. The assay can be described thus: Antiarrhythmic property A-V nodal conduction time(post drug) is compared to lidocaine(2) using dose (3 and 6 mg/kg); No effect. Format: functional, organism-based. Also noted: dose 6 mg/kg. The settings on record: Canis lupus familiaris; Heart. In short, it runs like this: (§2)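 Mongrel dogs (~12–25 kg), 1–4 days after coronary occlusion leaving a surviving epicardial rim, anesthetized with sodium pentobarbital (~30 mg/kg). 12-lead ECG monitored throughout. Agent given iv at 3 and 6 mg/kg. Parameters recorded before (drug free) and after dosing. Programmed electrical stimulation tested SVT inducibility (≥250 beats/min, ≥30 s) at baseline, ~2–5 min after each dose, and at 30 min.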

Assay [12] deals with Canis familiaris. The assay can be described thus: Antiarrhythmic property compared to lidocaine(2) using doses(3 and 6 mg/kg). Time required for the ventricular myocardium to undergo depolarization and repolarization ((post drug); No effect. Format: functional, organism-based. Further details: dose 6 mg/kg. The settings on record: Canis lupus familiaris. In short, it runs like this:
as §1

For assay [13], the system named is Canis familiaris. Put plainly: Antiarrhythmic property compared to lidocaine(2) using doses(3 and 6 mg/kg). Time required for the ventricular myocardium to undergo depolarization and repolarization (drug free); No effect. Also noted: dose 6 mg/kg. To be noted: Canis lupus familiaris. It is filed as functional, organism-based. In short, it runs like this:
as §1

Assay [14] deals with Canis familiaris. Put plainly: (§3) Antiarrhythmic property A-V nodal conduction time(drug free) is compared to lidocaine(2) using doses(3 and 6 mg/kg); No effect. It is filed as functional, organism-based. Further details: dose 6 mg/kg. The settings on record: Canis lupus familiaris; Heart. In short, it runs like this:
as §2

Assay [15] deals with Canis familiaris. The assay can be described thus: Antiarrhythmic property Heart rate (drug free) is compared to Lidocaine using doses (3 and 6 mg/kg). Format: functional, Canis lupus familiaris. In short, it runs like this:
as §2

The test system of assay [16] is Canis familiaris. Put plainly: Antiarrhythmic property Heart rate (post drug) is compared to Lidocaine using doses(3 and 6 mg/kg). system. It is filed as functional, Canis lupus familiaris. In short, it runs like this: as §2
The subject of assay [17] is Canis familiaris. The assay can be described thus: Antiarrhythmic property Mean blood pressure (drug free) is compared to Lidocaine using doses(3 and 6 mg/kg). It is filed as functional, Canis lupus familiaris. In short, it runs like this: as §2
For assay [18], the system named is Canis familiaris. The assay can be described thus: Antiarrhythmic property Mean blood pressure(post drug) is compared to Lidocaine using doses(3 and 6 mg/kg). It is filed as functional, Canis lupus familiaris. In short, it runs like this: as §2
Assay [19] has as its system Canis familiaris. The assay can be described thus: Antiarrhythmic property His-Purkinje conduction time(post drug) is compared to lidocaine(2) using dose(3 and 6 mg/kg); No effect. The settings on record: Canis lupus familiaris; His-Purkinje system. Format: functional, organism-based. Further details: dose 6 mg/kg. In short, it runs like this:
as §1

The subject of assay [20] is Canis familiaris. Put plainly: Antiarrhythmic property His-Purkinje conduction time(drug free) is compared to lidocaine(2) using doses(3 and 6 mg/kg); No effect. To be noted: Canis lupus familiaris; His-Purkinje system. Format: functional, organism-based. Further details: dose 6 mg/kg. In short, it runs like this:
as §1

The test system of assay [21] is Canis familiaris. The assay can be described thus: Antiarrhythmic property ventricular effective refractory period(drug free) is compared to lidocaine(2) using doses(3 and 6 mg/kg); No effect. Format: functional, organism-based. Also noted: dose 6 mg/kg. The settings on record: Canis lupus familiaris; Heart. In short, it runs like this:
as §2

Assay [22] concerns Canis familiaris. Put plainly: Antiarrhythmic property ventricular effective refractory period(post drug) is compared to lidocaine(2) using doses(3 and 6 mg/kg); No effect. It is filed as functional, organism-based. Further details: dose 6 mg/kg. To be noted: Canis lupus familiaris; Heart. In short, it runs like this: as §2
In assay [23] the test system is Canis familiaris. Put plainly: Antiarrhythmic property Nonsustained ventricular tachycardia is compared to lidocaine(2) using dose of (3 and 6 mg/kg). It is filed as functional, Canis lupus familiaris, Heart. In short, it runs like this: as §2
Assay [24] relates to Canis familiaris. The assay can be described thus: Tested for antiarrhythmic property by measuring ability to decrease heart rate(drug free) is compared to Lidocaine using doses (3 and 6 mg/kg); No effect. It is filed as functional, organism-based. Further details: dose 6 mg/kg. To be noted: Canis lupus familiaris. In short, it runs like this: as §1
Assay [25] deals with Canis familiaris. Put plainly: Tested for antiarrhythmic property by measuring ability to decrease heart rate(post drug) is compared to Lidocaine using doses(3 and 6 mg/kg); No effect. Format: functional, organism-based. Also noted: dose 6 mg/kg. The settings on record: Canis lupus familiaris. In short, it runs like this: as §1
Assay [26] has as its system Canis familiaris. The description is as §3. The settings on record: Canis lupus familiaris; Heart. It is filed as functional, organism-based. Further details: dose 6 mg/kg. In short, it runs like this: as §1
This is another data set of the same source.

In assay [27] the test system is Canis familiaris. Put plainly: Antiarrhythmic property A-V nodal conduction time(post drug) is compared to lidocaine(2) using doses(3 and 6 mg/kg); No effect. To be noted: Canis lupus familiaris; Heart. It is filed as functional, organism-based. Further details: dose 6 mg/kg. In short, it runs like this: as §1
Assay [28] has as its system Canis familiaris. Put plainly: Antiarrhythmic property is compared to lidocaine(2) using doses(3 and 6 mg/kg). Time required for the ventricular myocardium to undergo depolarization and repolarization ((post drug); No effect. It is filed as functional, organism-based. Also noted: dose 6 mg/kg. The settings on record: Canis lupus familiaris. In short, it runs like this: as §1

Assay [29] deals with Canis familiaris. Put plainly: Antiarrhythmic property is compared to lidocaine(2) using doses(3 and 6 mg/kg). Time required for the ventricular myocardium to undergo depolarization and repolarization (drug free); No effect. Format: functional, organism-based. Further details: dose 6 mg/kg. To be noted: Canis lupus familiaris. In short, it runs like this: as §1
For assay [30], the system named is Canis familiaris. Put plainly: Antiarrhythmic property His-Purkinje conduction time(post drug) is compared to lidocaine(2) using doses(3 and 6 mg/kg); No effect. Format: functional, organism-based. Further details: dose 6 mg/kg. To be noted: Canis lupus familiaris; His-Purkinje system. In short, it runs like this:
as §1

Activity calls are given as the source filed them.

These results are taken from ChEMBL document CHEMBL1129356, “Novel 3,7-diheterabicyclo[3.3.1]nonanes that possess predominant class III antiarrhythmic activity in 1-4 day post infarction dog models: X-ray diffraction analysis of 3-[4-(1H-imidazol-1-yl)benzoyl]-7-isopropyl-3,7-diazabicyclo[3.3.1]nona ne dihydroperchlorate” (1996).

As to `CC(C)N1CC2CC(CN(C(=O)c3ccc(N)cc3)C2)C1.Cl.Cl`, the AH interval in the assay with Canis familiaris [1] is listed as 65 ms; with Canis familiaris [6], 55 ms. In addition, the results for the QT with Canis familiaris [2] and in the assay on Canis familiaris [3] were 220 ms and 210 ms, respectively. The HR with Canis familiaris [4] is given as 130 beats min-1; in the assay on Canis familiaris [5], 115 beats min-1. For the same compound, the MBP in the assay with Canis familiaris [7] amounted to 100 mmHg; in the assay with Canis familiaris [8] it was 77 mmHg. Also, in the assay on Canis familiaris [9], the NSVT worked out at 6 mg/kg. The compound also displayed a VERP in the assay with Canis familiaris [10] of 220 ms.
Regarding `c1ccc(CN2CC3CN(CC4CC4)CC(C2)C32SCCS2)cc1`, the AH interval result in the assay with Canis familiaris [11] and in the assay on Canis familiaris [14] was “inactive” each time. In addition, the QT result in the assay with Canis familiaris [12] and with Canis familiaris [13] was “inactive” in each case. Besides, the HR with Canis familiaris [15] and in the assay on Canis familiaris [16] was 148 beats min-1 in each case. Further, the MBP with Canis familiaris [17] and with Canis familiaris [18] was 105 mmHg each time. The HV interval entry in the assay on Canis familiaris [19] and with Canis familiaris [20] was “inactive” in each case. In addition, the VERP result with Canis familiaris [21] and in the assay on Canis familiaris [22] was “inactive” in each case. The NSVT in the assay on Canis familiaris [23] was 3 mg/kg.
`CCN(CC)CC(=O)Nc1c(C)cccc1C` [LIDOCAINE]: the HR entry in the assay with Canis familiaris [24] and with Canis familiaris [25] was “inactive” each time. Moreover, the AH interval result in the assay on Canis familiaris [26] and with Canis familiaris [27] was “inactive” in each case. In addition, the QT interval entry with Canis familiaris [28] and with Canis familiaris [29] was “inactive” throughout. Moreover, the values for the MBP with Canis familiaris [7] and in the assay with Canis familiaris [8] were 105 mmHg and 84 mmHg, respectively. For the same compound, the HV interval entry with Canis familiaris [20] and with Canis familiaris [30] was “inactive” in each case. Also, the VERP with Canis familiaris [9] is on record as 142 ms; in the assay with Canis familiaris [10], 167 ms.
